# Compound activity (PubChem BioAssay)
# Compounds with a hit are over-represented: about 4.7% of the library has one in this group of screens.
# RGS4 inh = inhibitors of human RGS4; P49798; HEK293 M3R/RGS4 inducible, Fluo-4 calcium flux; stronger effect = higher value; triggered by carbachol at its EC20; B-score at 10 µM; 310,000 tested, 0.45% active; AID 463165;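 active means B-score, a plate-corrected calcium signal, over three deviations above library mean, with baseline fluorescence within five deviations of library mean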;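 further: RGS4 expression induced by doxycycline in cells with stable M3 receptor; B-score is computed from the integrated fluorescence ratio over baseline after carbachol; higher B-score means a larger calcium signal and so more RGS4 inhibition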
# MrgX1 antagonist = human MrgX1 receptor antagonism, primary screen. MRGX1-HEK293 calcium flux, Fluo-4, BAM8-22 antagonism; stronger effect = lower value. B-score at 10 µM. 310,000 tested, 1.3% active. AID 588676;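 active means calcium-response B-score plate-corrected more than 3 library SD below zero, starting fluorescence within 5 deviations, no agonist response on first addition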;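 further: peak minus trough fluorescence over baseline after final BAM8-22 challenge near maximal dose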
# Target sequence (Q96LB2 whole entry, looked up): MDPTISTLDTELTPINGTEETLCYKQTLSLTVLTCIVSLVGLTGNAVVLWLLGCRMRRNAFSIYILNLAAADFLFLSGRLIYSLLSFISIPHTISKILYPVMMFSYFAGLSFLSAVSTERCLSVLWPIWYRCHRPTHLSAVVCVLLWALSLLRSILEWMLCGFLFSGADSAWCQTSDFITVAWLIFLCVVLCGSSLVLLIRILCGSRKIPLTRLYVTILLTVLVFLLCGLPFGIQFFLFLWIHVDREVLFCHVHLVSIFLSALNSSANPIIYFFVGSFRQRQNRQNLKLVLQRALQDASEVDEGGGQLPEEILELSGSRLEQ
# MrgX1 agonist = activates human MrgX1 receptor signaling; Q96LB2; MrgX1-HEK293 cells, Fluo-4 calcium fluorescence, agonist mode; stronger effect = higher value; B-score at 10 µM; 310,000 tested, 0.44% active; AID 588627;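 active means calcium response B-score plate-corrected fluorescence ratio at least 3 library SD, with starting fluorescence B-score inside 5 SD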
#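 times = overnight plating, then 30 min 37 °C plus 30 min room-temperature dye loading | assay system = stable human MrgX1 HEK293 cell line | input = fifteen thousand cells per well | signal = kinetic calcium dye fluorescence, Fluo-4 NW | dosing = compound delivered in addition one of three | read-out = B-scored fluorescence response ratio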
# RGS4 pot = RGS4 potentiation or activation; HEK293 M3R/inducible RGS4, carbachol calcium flux Fluo4; stronger effect = lower value; B-score at 10 µM; 310,000 tested, 0.92% active; AID 463111;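 active means B-score of the integrated calcium signal more than 4 SD below the library mean, with starting fluorescence not abnormally high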;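 further: negative B-score means reduced calcium response which marks RGS4 activation or potentiation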
#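 Detection: kinetic calcium fluorescence imaging with Fluo4-AM dye, 2 µM / Material: HEK293 cells with stable M3R and inducible RGS4 / Schedule: recording 10 s baseline at 1 Hz, 100 s post-agonist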
# MrgX1 PAM = allosterically activates human MrgX1 receptor signaling; MrgX1-HEK293, Fluo-4 calcium flux, FDSS; stronger effect = higher value; B-score at 10 µM; 310,000 tested, 0.63% active; AID 588675;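 active means plate-corrected calcium response at least 3 library SD above typical, normal starting fluorescence, not activating the receptor alone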;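 further: compound read alongside a low EC10 to EC30 dose of BAM8-22 agonist; peak minus trough fluorescence over baseline measured at the second addition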
# KCC2 mod = KCC2 (human) Cl- transport modulation; 190,000 tested, 2.2% active; KCC2 cells, thallium flux FluoZin-2 fluorescence; AID 1456; B-score of Tl+ flux slope (higher = more flux/activation; lower = inhibition) at 10 µM;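 active means thallium flux slope and its plate-corrected score both differing from the plate sample mean at a set confidence after two filtering rounds, in either direction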;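 further: slope of fluorescence scaled to starting intensity during 10 to 20 s after thallium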
# * = called active by the depositor; i = inactive; nt = not tested or not shown.
SMILES,RGS4 inh,MrgX1 antagonist,MrgX1 agonist,RGS4 pot,MrgX1 PAM,KCC2 mod
CC/C(=N/Nc1cccc(Cl)c1)c1cnnc(SC)n1,i,i,i,i,i,0.422
CCCc1cc(=O)oc2cc(C)cc(OCC(=O)N3CCC(C(=O)O)CC3)c12,i,i,i,i,i,nt
O=C(Cc1csc(Nc2nc(=S)[nH]c3ccccc23)n1)NCc1ccc(Cl)cc1,i,i,i,i,i,5.88*
CCOC(=O)c1sc2c(c1C)c(=O)n(CCO)c(=O)n2Cc1ccccc1,i,i,i,i,i,nt
CC(Oc1ccc(-c2ccccc2)c(F)c1)c1ccn(S(=O)(=O)c2ccc(Br)cc2)n1 (centres undefined),i,-5.69*,i,i,i,nt
CCn1c(CC(=O)Nc2ccccc2C)nnc1SCC(=O)NC1CCCC1,i,i,i,i,i,nt
C=CCn1c(CCCNC(=O)C(C)(C)C)nc2ccccc21,i,i,i,i,i,1.13
Cc1cc(C)cc(OCC(=O)OC(C)C(=O)Nc2c(C)n(C)n(-c3ccccc3)c2=O)c1 (centres undefined),i,i,i,i,i,nt
O=C(NCc1ccccc1Cl)c1cc2c(s1)CS(=O)(=O)C2,i,i,i,i,i,nt
CC(=O)Nc1ccc(NC(=O)C(C)N2CCN(S(=O)(=O)c3ccc(C)cc3)CC2)cc1 (centres undefined),i,i,i,i,i,0.0305
COc1cccc(Nc2c([N+](=O)[O-])cncc2[N+](=O)[O-])c1,i,i,31.1*,i,i,nt
O=C(Nc1nnc(CSCc2ccc(Cl)cc2)s1)c1cccc([N+](=O)[O-])c1,i,-9.53*,i,i,i,-0.0244
CCNc1nc(NCC)nc(SCCOC(=O)Nc2ccccc2)n1,i,i,i,i,7.69*,-1.46
Cc1ccc(-c2cn(-c3ccccc3)c(SCC(=O)NC3CCS(=O)(=O)C3)n2)cc1C (centres undefined),i,i,i,i,i,11.7*
COCCNC(=S)N/N=C/c1ccc(OCc2ccc(C(=O)OC)cc2)c(OC)c1,i,-4.89*,i,i,i,0.391
O=C(CN1C(=O)c2cccnc2Oc2ccc(Cl)cc21)NC1CCCCC1,i,i,i,i,i,nt
Cc1cc(C)cc(OCC(=O)Nc2cccc(-c3nnc(-c4ccco4)o3)c2)c1,i,i,i,-7.57*,i,nt
